This note sets out measurements from ChEMBL document CHEMBL1933011, “Probing the antiamoebic and cytotoxicity potency of novel tetrazole and triazine derivatives” (Eur J Med Chem, 2012).

Data set [1] concerns HepG2. The data set is described as follows: Cytotoxicity against human HepG2 cells up to 100 uM after 48 hrs by MTT assay. The following applies: hepg2, 48 h. The data set is classed as cell-based. The method in brief:
(§1)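 HepG2 in DMEM/10% FBS, 1.2 × 10^4 cells/well, grown 48 h before dosing. Compounds from 10% DMSO stocks diluted in medium, 3.13–100 µM, 48 h at 37 °C, 5% CO2. MTT (5 mg mL-1) for 4 h, DMSO solubilisation, absorbance at 570 nm (reference 655 nm). Viability is treated absorbance relative to untreated control. Triplicate, repeated thrice.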

Data set [2] deals with Entamoeba histolytica. The data set is described as follows: Antiamoebic activity against Entamoeba histolytica HM-1:IMSS after 72 hrs by microdilution method. The data set is classed as functional, organism-based. An outline of the steps:
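E. histolytica HM1:IMSS trophozoites in Diamond TYIS-33 medium; 1 mg mL-1 DMSO stocks, two-fold serial dilutions; 1.7 × 10^4 amoebae/well; sealed, gassed with nitrogen 10 min, 35.5 °C for 72 h. Wells methanol-fixed, eosin-stained, dye released in 0.1N NaOH, OD 490 nm. % inhibition vs control plotted against log dose; IC50 by linear regression. Triplicate, repeated thrice.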
On the technique in general: Broth dilution looks for growth in wells or tubes with falling amounts of substance.

Data set [3] relates to HepG2. The data set is described as follows: Cytotoxicity against human HepG2 cells up to 50 uM after 48 hrs by MTT assay. The following applies: hepg2, 48 h. The data set is classed as cell-based. The method in brief: as §1
(Tetrazolium assays rely on reduction of a dye to a coloured formazan, in cell work by metabolically active cells.)

Data set [4] concerns HepG2. Put plainly: Cytotoxicity against human HepG2 cells after 48 hrs by MTT assay. Format: cell-based. The following applies: for IC50: Homo sapiens, HepG2, 48 h; for Activity: human, hepg2, 48 h. An outline of the steps:
as §1

The nature of data set [5]: Safety index, ratio of IC50 for human HepG2 cells to IC50 for Entamoeba histolytica HM-1:IMSS. The following applies: read-out: Ratio IC50. Format: toxicity, cell-based. An outline of the steps:
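Safety index calculated as HepG2 MTT IC50 (48 h) divided by E. histolytica HM1:IMSS IC50 (72 h microdilution).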

Data set [6] in a line: Cytotoxicity against human HepG2 cells assessed as viable cells at 25 uM after 48 hrs by MTT assay. The data set is classed as cell-based. The following applies: read-out: Activity. An outline of the steps:
as §1

Data set [7] is described as follows: Cytotoxicity against human HepG2 cells assessed as viable cells at 3.13 uM after 48 hrs by MTT assay. The data set is classed as cell-based. The conditions noted are these: read-out: Activity. The method in brief:
as §1

As usually defined, the IC50 is the midpoint of a concentration-inhibition curve. Take `O=S(=O)(c1ccccc1)n1nnnc1-c1ccc2c(c1)OCO2`: the Activity result in data set [1] was “Toxic”; in data set [3], “Toxic”; in data set [4] it was “Dose-dependent effect”. The IC50 in data set [2] was 7.56 µM; in data set [4], more than 100 µM. In addition, the selectivity ratio in data set [5] was more than 13.2. For the same compound, the viability at 48 h, 25 µM in data set [6] was not below 70%. Moreover, the viability at 48 h, 3.13 µM in data set [7] is 92.5%.

As for `Cc1ccc(S(=O)(=O)n2nnnc2-c2ccc3c(c2)OCO3)cc1`, the Activity result in data set [1] was “Toxic”; in data set [3] it was “Toxic”; in data set [4], “Dose-dependent effect”. The figures for the IC50 in data set [2] and in data set [4] were 6.1 µM and more than 100 µM, respectively. For the same compound, in data set [5], the selectivity ratio was more than 16.4. Moreover, the viability at 48 h, 25 µM in data set [6] was not below 70%. In addition, the viability at 48 h, 3.13 µM in data set [7] amounted to 92.5%.

Take `O=S(=O)(c1ccc(Cl)cc1)n1nnnc1-c1ccc2c(c1)OCO2`: the Activity result is on record as “Toxic” in data set [1], “Toxic” in data set [3] and “Dose-dependent effect” in data set [4]. Further, the figures for the IC50 in data set [2] and in data set [4] were 4.85 µM and more than 100 µM, respectively. For the same compound, in data set [5], the selectivity ratio is more than 20.6. Further, the viability at 48 h, 25 µM in data set [6] was not below 70%. In addition, the viability at 48 h, 3.13 µM in data set [7] turned out to be 92.5%.

For `O=[N+]([O-])c1ccc(S(=O)(=O)n2nnnc2-c2ccc3c(c2)OCO3)cc1`, the results for the Activity result in data set [1], in data set [3] and in data set [4] were “Toxic”, “Toxic” and “Dose-dependent effect”, respectively. The half-maximal inhibitory concentration (IC50) in data set [2] was 3.75 µM; in data set [4] it was 84.7 µM. Moreover, the selectivity ratio in data set [5] came out at 22.6. In data set [6], the viability at 48 h, 25 µM was not below 70%. Also, in data set [7], the viability at 48 h, 3.13 µM is 92.5%.

Turning to `O=S(=O)(c1ccc(Cl)cc1Cl)n1nnnc1-c1ccc2c(c1)OCO2`, the Activity result was “Toxic” in data set [1], “Toxic” in data set [3] and “Dose-dependent effect” in data set [4]. The concentration for half-maximal inhibition (IC50) in data set [2] was 6.9 µM; in data set [4], 85 µM. For the same compound, in data set [5], the selectivity ratio worked out at 12.3. For the same compound, the viability at 48 h, 25 µM in data set [6] is not below 70%. Also, the viability at 48 h, 3.13 µM in data set [7] came out at 92.5%.

Turning to `CC(C)c1ccc(S(=O)(=O)n2nnnc2-c2ccc3c(c2)OCO3)cc1`, the Activity entry is listed as “Toxic” in data set [1], “Toxic” in data set [3] and “Dose-dependent effect” in data set [4]. Further, the IC50 is 6.28 µM in data set [2] and more than 100 µM in data set [4]. In addition, in data set [5], the selectivity ratio is more than 15.9. In data set [6], the viability at 48 h, 25 µM is not below 70%. In addition, the viability at 48 h, 3.13 µM in data set [7] was 92.5%.

Regarding `O=S(=O)(Nc1nc(NS(=O)(=O)c2ccccc2)nc(-c2ccc3c(c2)OCO3)n1)c1ccccc1`, the Activity result in data set [1] is reported as “Toxic”; in data set [3], “Toxic”; in data set [4], “Dose-dependent effect”. Besides, the IC50 was 2.6 µM in data set [2] and more than 100 µM in data set [4]. Besides, the selectivity ratio in data set [5] was more than 38.5. The viability at 48 h, 25 µM in data set [6] is not below 70%. In data set [7], the viability at 48 h, 3.13 µM was 92.5%.

As for `Cc1ccc(S(=O)(=O)Nc2nc(NS(=O)(=O)c3ccc(C)cc3)nc(-c3ccc4c(c3)OCO4)n2)cc1`, the figures for the Activity entry in data set [1], in data set [3] and in data set [4] were “Toxic”, “Toxic” and “Dose-dependent effect”, respectively. The half-maximal inhibitory concentration (IC50) in data set [2] was 2.15 µM; in data set [4] it was more than 100 µM. Moreover, in data set [5], the selectivity ratio is more than 46.5. Moreover, in data set [6], the viability at 48 h, 25 µM was not below 70%. Moreover, the viability at 48 h, 3.13 µM in data set [7] is 92.5%.

Turning to `O=S(=O)(Nc1nc(NS(=O)(=O)c2ccc(Cl)cc2)nc(-c2ccc3c(c2)OCO3)n1)c1ccc(Cl)cc1`, the values for the Activity entry in data set [1], in data set [3] and in data set [4] were “Toxic”, “Toxic” and “Dose-dependent effect”, respectively. Further, the IC50 was 1.05 µM in data set [2] and more than 100 µM in data set [4]. For the same compound, the selectivity ratio in data set [5] is more than 95.2. Also, the viability at 48 h, 25 µM in data set [6] is not below 70%. Also, the viability at 48 h, 3.13 µM in data set [7] is 92.5%.

Turning to `O=[N+]([O-])c1ccc(S(=O)(=O)Nc2nc(NS(=O)(=O)c3ccc([N+](=O)[O-])cc3)nc(-c3ccc4c(c3)OCO4)n2)cc1`, the Activity entry in data set [1] is “Toxic”; in data set [3], “Toxic”; in data set [4], “Dose-dependent effect”. For the same compound, the IC50 in data set [2] is 1.02 µM; in data set [4], more than 100 µM. Moreover, the selectivity ratio in data set [5] was more than 98. Moreover, the viability at 48 h, 25 µM in data set [6] is not below 70%. Further, the viability at 48 h, 3.13 µM in data set [7] was 92.5%.

Turning to `O=S(=O)(Nc1nc(NS(=O)(=O)c2ccc(Cl)cc2Cl)nc(-c2ccc3c(c2)OCO3)n1)c1ccc(Cl)cc1Cl`, the Activity entry in data set [1] is recorded as “Toxic”; in data set [3] it was “Toxic”; in data set [4], “Dose-dependent effect”. Besides, the IC50 is 2.56 µM in data set [2] and more than 100 µM in data set [4]. For the same compound, in data set [5], the selectivity ratio was more than 39.1. The viability at 48 h, 25 µM in data set [6] was not below 70%. For the same compound, the viability at 48 h, 3.13 µM in data set [7] stood at 92.5%.

For the compound `CC(C)c1ccc(S(=O)(=O)Nc2nc(NS(=O)(=O)c3ccc(C(C)C)cc3)nc(-c3ccc4c(c3)OCO4)n2)cc1`, the Activity result is “Toxic” in data set [1], “Toxic” in data set [3] and “Dose-dependent effect” in data set [4]. The IC50 in data set [2] was 2.85 µM; in data set [4] it was more than 100 µM. Further, the selectivity ratio in data set [5] was more than 35.1. The viability at 48 h, 25 µM in data set [6] was not below 70%. Moreover, in data set [7], the viability at 48 h, 3.13 µM came out at 92.5%.

On to `c1cc2c(cc1-c1nnn[nH]1)OCO2`, for which the Activity result in data set [1] is “Toxic”; in data set [3] it was “Toxic”; in data set [4] it was “Dose-dependent effect”. Also, half-maximal inhibition in data set [2] (IC50) was put at 14.2 µM. The viability at 48 h, 25 µM in data set [6] is not below 70%. Further, the viability at 48 h, 3.13 µM in data set [7] came out at 92.5%.

As to `Nc1nc(N)nc(-c2ccc3c(c2)OCO3)n1`, the Activity entry in data set [1] is given as “Toxic”; in data set [3], “Toxic”; in data set [4] it was “Dose-dependent effect”. Further, the 50% inhibitory concentration (IC50) in data set [2] worked out at 3.54 µM. Besides, the viability at 48 h, 25 µM in data set [6] is not below 70%. Further, the viability at 48 h, 3.13 µM in data set [7] is 92.5%.

`Cc1ncc([N+](=O)[O-])n1CCO` [METRONIDAZOLE]: in data set [4], the IC50 was more than 100 µM. In addition, in data set [5], the selectivity ratio was more than 55.5. Further, the viability at 48 h, 3.13 µM in data set [7] worked out at 92.5%.
